Screening results deposited in PubChem by several laboratories.
The list is not random: actives were taken first. Their share in the collection is about 2.6%.
GRK2 aptamer HTS = blocks RNA aptamer binding to human GRK2; 330,000 compounds, 0.59% hits; inhibition of aptamer binding, % at 10 µM; bead flow cytometry, FAM-aptamer displacement from GRK2;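 active means inhibition of aptamer binding above 40%, roughly 3 SD of noise, on plates passing a quality check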;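 further: median bead fluorescence of bound FAM aptamer so fluorescent compounds give negative values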
Myeloid diff 2 = compounds promoting myeloid differentiation; 360,000 compounds, 1% hits; calls only at 10 µM; ER-HoxA9 myeloid progenitors, lysozyme-GFP differentiation, flow cytometry;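 active means normalized GFP-positive differentiation at or above the plate's own cutoff, the solvent-only control mean plus 3 SD; inconclusive means no clear call, values can overlap the other calls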;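 further: cells exposed to compound for four days before flow analysis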
Rin1-Abl PPI inh = blocks binding of human Rin1 to Abl | P00519+Q13671 | TR-FRET Rin1/Abl binding, biochemical | inhibition, % at 7.35 µM | 360,000 compounds, 0.4% hits | AID 588664; in the data active means inhibition above about 5%, passing the limit was not always enough
SKN-1 inh = C. elegans SKN-1 inhibition. inhibition, % at 21.8 µM. C. elegans VP596 Pgst-4::GFP/RFP ratio, acrylamide-induced, 24 h. 360,000 compounds, 0.49% hits;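 active means interference check ratio from 0.5 to 1.5 plus GFP to RFP signal ratio inhibition reaching or exceeding a fixed threshold, cut at about 30% in these data, passing the limit was not always enough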
T cell HTS = T cell immune modulation candidate. 2C CD8+ T cell-vesicle binding, flow cytometry; stronger effect = lower value. response (vesicle binding), % at 7 µM. 330,000 compounds, 0.068% hits. AID 2052;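 active means response, share of CD8 T cells binding vesicles, and their 90th percentile fluorescence all below set limits, cut at about 80% in these data, passing the limit was not always enough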;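 further: values below 100% mean blocked vesicle binding to the CD8+ T cells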
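Material: murine 2C transgenic CD8+ T lymphocytes / Also added: QL9-peptide-loaded Drosophila micro-vesicles bearing Ld, ICAM-1 and B7-1 / Schedule: binding step 1.5 h, 37 °C, antibody labelling 20 min, ice / Signal: flow cytometry, PE anti-B7-1 (FL2) versus Alexa647 anti-CD8 (FL8), PFA-fixed / Evaluation: percent CD8+ FL2 mean versus row control / Benchmarks: naked versus QL9-loaded vesicles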
Rce1 inh = blocks yeast Ras-converting enzyme; yeast membranes, quenched prenylated peptide cleavage fluorescence; calls only; AID 2563; Q03530; 290,000 compounds, 0.27% hits;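 active means fall in fluorescence gain of 50% or more versus controls, with final raw signal at or below 3038400; inconclusive means same 50% fall but final raw signal above 3038400; inactive means fall in fluorescence gain under 50%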;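 further: plate controls were neutral control wells for no effect and wells lacking membranes for full effect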
Target sequence (Q03530 whole entry, looked up): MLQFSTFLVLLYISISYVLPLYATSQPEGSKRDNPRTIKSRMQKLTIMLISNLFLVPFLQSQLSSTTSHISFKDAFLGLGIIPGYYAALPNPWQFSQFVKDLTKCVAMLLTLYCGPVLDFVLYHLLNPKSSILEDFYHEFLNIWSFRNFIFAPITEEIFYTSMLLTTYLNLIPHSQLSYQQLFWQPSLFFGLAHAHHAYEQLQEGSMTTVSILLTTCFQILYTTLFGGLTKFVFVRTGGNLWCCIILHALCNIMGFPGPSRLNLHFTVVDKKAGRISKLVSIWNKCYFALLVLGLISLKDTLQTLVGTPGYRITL
Starred values were filed as active, the others as inactive; i = inactive; ? = inconclusive; / = no result given; + = active, no number.

SMILES	GRK2 aptamer HTS	Myeloid diff 2	Rin1-Abl PPI inh	SKN-1 inh	T cell HTS	Rce1 inh
CC(=O)Oc1ccc(N(C(C)=O)S(=O)(=O)c2ccc(C)cc2)c2ccccc12	1	+	-2	-2	241	i
CCOc1c(CNCCCSc2nc(C)cc(C)n2)cccc1OC	0	i	1	-10	149	i
O=[N+]([O-])c1cccc(-c2csc(Nc3ccccc3)n2)c1	0	i	-1	35*	415	i
Cc1ccc(Cl)cc1NC(=O)CN1CCOCC1	2	i	-1	-7	428	i
[O-]/[N+](=C/c1ccco1)c1ccccc1	1	i	-1	3	410	i
Cc1ccc2[nH]c3c(N4CCc5ccccc5C4)ncnc3c2c1	0	i	-2	-7	269	i
CCc1ccc(-c2csc(NC(=O)C3=COCCO3)n2)cc1	4	i	-1	0	391	/
CCCn1c(C(O)c2cc(OC)c(OC)c(OC)c2)nc2ccccc21 (centres undefined)	1	i	1	-5	217	i
CN(C(=O)COC(=O)c1cn(-c2ccccc2)nc1-c1ccccc1)C1CCS(=O)(=O)C1 (centres undefined)	0	i	-1	1	391	+
N=C1S/C(=C\c2cccc3ccccc23)C(=O)N1c1ccc(F)cc1	0	+	-1	9	137	i
CC1CCN(CC(=O)N(C)c2c(N)n(Cc3ccccc3)c(=O)[nH]c2=O)CC1	/	+	-2	11	/	/
CN(c1cccc(NC(=O)c2ccc(Cl)c(S(=O)(=O)N3CCOCC3)c2)c1)S(C)(=O)=O	0	+	2	-10	456	i
Cn1c(=O)c2c(-c3ccccc3)n(-c3cccc(O)c3)cc2n(C)c1=O	/	i	-1	9	/	/
O=C1C=C(NCc2ccc(Cl)cc2)CC(c2ccco2)C1 (centres undefined)	0	i	-2	1	214	i
Cc1ccc2c(c1)C(=O)N1c3cc(C)c(C)cc3NC(=O)C1C(=O)N2 (centres undefined)	/	i	-1	10	/	/
CC(=O)c1c(C)[nH]c(C(=O)OCC(=O)Nc2cc(C(F)(F)F)ccc2N2CCOCC2)c1C	0	+	1	9	224	i
Cc1csc2nc(CNS(=O)(=O)c3ccc4c(c3)CCCC4)cn12	0	i	-1	36*	259	i
COc1ccc(CNC(=O)c2c(N)n(CCCN3CCOCC3)c3nc4ccccc4nc23)cc1	1	i	-6	36*	450	+
O=C(NCc1cc(C(F)(F)F)ccc1Cl)c1cccc2c1C(=O)c1ccc(N3CCOCC3)cc1S2(=O)=O	0	+	0	4	294	/
CCOC(=O)C1=C(C)NC(=O)NC1C(C)C (centres undefined)	3	i	3	8	159	i
CCOc1cc(/C=C2\N=C(C)OC2=O)cc(Br)c1OCCc1ccccc1	0	i	0	1	184	i
Cc1onc(-c2c(F)cccc2Cl)c1C(=O)O/N=C(\N)c1ccc([N+](=O)[O-])o1	3	i	2	9	277	/
O=S(=O)(c1cccc2c(S(=O)(=O)N3CCCC3)cccc12)N1CCCC1	4	i	3	36*	150	i
CN(C)c1ccc(C=C2SC(=S)N(Cc3ccco3)C2=O)cc1	/	+	1	16	/	/
COc1ccc(CNC(=O)c2ccc(Cl)c(S(=O)(=O)N3CCOCC3)c2)cc1OC	4	+	0	3	156	/
SMILES	GRK2 aptamer HTS	Myeloid diff 2	Rin1-Abl PPI inh	SKN-1 inh	T cell HTS	Rce1 inh
COc1ccc(/C=C/C(=O)Nc2ccc3nc4n(c(=O)c3c2)CCCC4)cc1	0	i	0	2	750	i
CC(C)N1CCC2(CC1)C(C#N)=C(N)NC(S)=C2C#N	58*	/	/	/	262	i
CCc1ccc(C2C(C#N)=C(N)N(N(C)C)C3=C2C(=O)CCC3)cc1 (centres undefined)	2	i	-1	36*	208	i
Cc1cccc(-c2c(NC(=O)c3ccco3)oc3c(C)cccc3c2=O)c1	2	+	-1	2	960	i
Cc1nn(C)cc1S(=O)(=O)Nc1ccc2c(c1)OCCO2	0	i	3	4	402	i
O=C(O)c1ccc(Nc2ccc([N+](=O)[O-])c3nonc23)cc1	0	i	-12	44*	260	i
O=C(/C=C/Nc1ccc(Br)cc1F)c1ccccc1	3	i	-2	50*	187	i
N=c1c2c3c(sc2nc2n1CCC2)CCCC3	2	i	2	-11	619	i
C#CCOCCOCCOCCNc1nc(N2CCN(C(=O)CCCCCCCCCCNC(=O)Cn3cc(CCCCCN)nn3)CC2)nc(N2CCN(C(=O)CCCCCCCCCCNC(=O)[C@H]([C@@H](C)CC)n3cc(CCCCN=C(N)N)nn3)CC2)n1	0	i	15*	14	529	/
O=[N+]([O-])c1cc(S(=O)(=O)N2CCCC2)ccc1N/N=C/c1cccs1	2	i	3	36*	120	i
COCCN(C(=O)CNC(=O)c1cccs1)C(C(=O)NC(C)(C)C)c1ccccc1 (centres undefined)	0	i	2	1	183	i
O=C1NC(c2ccc3ccccc3c2)Nc2ccccc21 (centres undefined)	/	i	0	5	/	/
CC(C)(C)Nc1nc2nonc2nc1NC(C)(C)C	1	+	-4	7	0.0*	i
COC(=O)c1c(C(=O)OC)c(-c2cccc(C)c2)n2c1CS(=O)(=O)C2	0	i	-4	8	163	i
COc1cccc(C2NC(=O)NC(C)=C2C(=O)Nc2ccc(C)cc2)c1OC (centres undefined)	0	+	5	5	440	/
CCOc1ccccc1NC(=O)CCC(=O)Nc1ccccc1OCC	0	i	-3	-23	470	i
COc1cc2c(cc1OC)C(C)N(C(=O)c1cc3c(=O)oc4ccc(C)cc4c3s1)CC2 (centres undefined)	3	i	0	-14	110	+
COc1ccccc1CNC(=O)c1cccs1	0	i	2	-6	749	i
COCCCNC(=O)c1ccc(OC)c(OC2CCN(C(C)C)CC2)c1	4	i	-2	-5	176	i
COc1ccc(OC)c(S(=O)(=O)N2CCCC(C(=O)NCc3cccnc3)C2)c1 (centres undefined)	0	i	-1	8	277	i
CCOc1cc(/C=C(/C#N)C(=O)Nc2ccc(O)cc2)cc(Br)c1O	0	?	-3	12	404	i
CCOC(=O)c1ccc(NC(=O)CCNC(=O)c2ccc([N+](=O)[O-])cc2)cc1	0	i	-3	9	206	i
CCc1ccc(/C=C/C(=O)C2C(=O)c3ccccc3C2=O)cc1	1	+	1	14	308	i
